The values below come from publication PMC4384654 (ChemMedChem, 2014).

In general, IC50 refers to the concentration at which inhibition is half-maximal.

Structures are written as SMILES. Where only a bound is given, the exact number is not on record here.

Series [1] can be described thus: Aqueous kinetic solubility assay. It is filed as physicochemical. The conditions noted are these: Phosphate buffered saline, pH 7.4, single determination. An outline of the steps: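 Test compound from a 10 mM DMSO stock was added to PBS pH 7.4 at a target 250 µM (2.5% DMSO final). Shaken 24 h at 25 °C, then centrifuged. Supernatant was analysed by UPLC/MS with UV at 215 nm. Solubility = peak-area ratio against a 250 µM reference in 1:1 CH3CN-H2O × reference concentration × dilution factor.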

The target in series [2] is T1, FAAH prepared from rat brain homogenates (Rattus norvegicus, UniProt P97612).
T1 sequence (P97612 1-579): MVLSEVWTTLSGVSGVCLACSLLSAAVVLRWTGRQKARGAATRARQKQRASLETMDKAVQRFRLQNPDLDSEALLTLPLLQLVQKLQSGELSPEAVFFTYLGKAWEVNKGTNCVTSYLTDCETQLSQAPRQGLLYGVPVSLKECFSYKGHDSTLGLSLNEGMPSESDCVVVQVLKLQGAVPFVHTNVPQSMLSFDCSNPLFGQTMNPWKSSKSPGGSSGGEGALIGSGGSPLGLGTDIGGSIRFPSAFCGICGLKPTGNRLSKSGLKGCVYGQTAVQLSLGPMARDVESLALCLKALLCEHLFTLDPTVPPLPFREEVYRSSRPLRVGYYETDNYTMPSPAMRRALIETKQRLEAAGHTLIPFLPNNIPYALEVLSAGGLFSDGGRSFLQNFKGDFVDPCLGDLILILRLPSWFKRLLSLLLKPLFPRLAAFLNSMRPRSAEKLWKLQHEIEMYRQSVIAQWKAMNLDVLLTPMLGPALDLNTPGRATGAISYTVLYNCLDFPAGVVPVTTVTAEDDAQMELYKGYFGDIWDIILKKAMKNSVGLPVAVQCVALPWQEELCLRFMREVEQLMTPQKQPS
In words: In vitro rat FAAH radiometric assay. The class given is biochemical. The conditions noted are these: read-out: r-FAAH IC50; rat brain homogenate, mean ± SEM (n=3).

Series [3] in a line: In vitro mouse liver microsomes. The class given is in vitro ADME. The note with it: 5 μM compound, mean of three determinations. An outline of the steps:
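Test compound at 5 µM (0.1% DMSO) was preincubated 15 min with 1.25 mg/mL mouse liver microsomes in 100 mM Tris-HCl pH 7.4. At time zero, NADP 1 mM, G6P 20 mM, MgCl2 2 mM and G6P dehydrogenase 2 Units were added; shaken at 37 °C. Samples at 0–60 min were quenched in acetonitrile with warfarin internal standard and analysed by LC-MS/MS (MRM). A no-cofactor control was sampled at the end.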
Background: Microsomes from liver hold many membrane-bound enzymes, among them those of drug oxidation.

The next series concerns the target T2, purified rat MGL (Rattus norvegicus, UniProt Q8R431).
T2 sequence (Q8R431 1-303): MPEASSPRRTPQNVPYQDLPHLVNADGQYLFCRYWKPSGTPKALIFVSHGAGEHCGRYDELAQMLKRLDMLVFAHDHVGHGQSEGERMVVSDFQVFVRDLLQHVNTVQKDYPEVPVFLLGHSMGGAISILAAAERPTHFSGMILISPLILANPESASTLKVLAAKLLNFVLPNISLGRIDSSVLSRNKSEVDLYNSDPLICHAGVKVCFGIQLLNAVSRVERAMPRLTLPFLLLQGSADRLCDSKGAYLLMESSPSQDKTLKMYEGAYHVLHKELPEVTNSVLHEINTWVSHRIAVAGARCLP
In words: MGL activity assay. The note with it: tested at concentrations up to 100 μM (Figure S1). The class given is biochemical.

Series [4] is described as follows: In vitro rat plasma stability assay. The class given is in vitro ADME. The conditions noted are these: 37 °C, 1.0 μM. An outline of the steps: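 Test compound at 1.0 µM final was incubated at 37 °C in rat plasma (prewarmed 30 min) containing 10% DMSO. Samples at 0, 30, 60, 120, 240, 360 and 420 min were quenched in cold CH3CN with 200 nM warfarin internal standard and centrifuged. Supernatant was quantified by LC-MS/MS (MRM). Internal-standard-normalised response was plotted over time. Run in triplicate.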

In the next series the target is T3, human FAAH-1 (Homo sapiens, UniProt O00519).
T3 sequence (O00519 1-579): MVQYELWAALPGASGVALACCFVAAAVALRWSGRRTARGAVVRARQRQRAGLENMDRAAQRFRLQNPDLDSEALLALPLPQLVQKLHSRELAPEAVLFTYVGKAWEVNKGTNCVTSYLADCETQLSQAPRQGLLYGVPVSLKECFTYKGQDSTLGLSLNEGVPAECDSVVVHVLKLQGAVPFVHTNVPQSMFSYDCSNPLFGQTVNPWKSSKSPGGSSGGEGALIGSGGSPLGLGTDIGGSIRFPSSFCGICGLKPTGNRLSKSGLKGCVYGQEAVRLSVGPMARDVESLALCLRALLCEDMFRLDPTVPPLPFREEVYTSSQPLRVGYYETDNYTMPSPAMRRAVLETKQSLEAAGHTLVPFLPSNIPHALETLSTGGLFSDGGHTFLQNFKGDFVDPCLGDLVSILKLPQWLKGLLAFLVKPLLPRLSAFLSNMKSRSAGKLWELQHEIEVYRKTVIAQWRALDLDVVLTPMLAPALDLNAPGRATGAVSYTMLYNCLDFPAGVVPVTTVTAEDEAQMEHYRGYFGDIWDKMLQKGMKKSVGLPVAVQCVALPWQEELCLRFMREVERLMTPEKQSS
In words: In vitro human FAAH fluorescent assay. The class given is biochemical. The note with it: h-FAAH-1 vs r-FAAH.

`COc1cccc(Cn2cc(CNC(=O)OCc3cn(Cc4cccc(OC)c4)nn3)nn2)c1` [Compound 34b, [1-[(3-methoxyphenyl)methyl]triazol-4-yl]methyl N-[[1-[(3-methoxyphenyl)methyl]triazol-4-yl]methyl]carbamate]: the Kinetic sol. in series [1] came to 174 µM. The 50% inhibitory concentration (IC50) in series [2] was found to be 3.9 ± 0.7 nM. Also, the “MLM Stab. half-life” value in series [3] is 6 min. In addition, the “Inhibition of MGL activity” value on purified rat MGL was “None of the compounds inhibited MGL activity”.

In series [1], `O=C(NC1CCCCC1)Oc1cccc(-c2ccccc2)c1` [Compound 1a, URB524, reference compound] came in with a Kinetic sol. of 6 µM. Also, in series [2], the IC50 was found to be 5.7 ± 1.2 nM. For the same compound, the “MLM Stab. half-life” value in series [3] is recorded as below 5 min. For the same compound, the Plasma half-life in series [4] came out at 62 ± 19 min.

As for `COc1ccc(Cn2cc(CNC(=O)OCc3cn(Cc4cccc(OC)c4)nn3)nn2)cc1` [Compound 40, [1-[(3-methoxyphenyl)methyl]triazol-4-yl]methyl N-[[1-[(4-methoxyphenyl)methyl]triazol-4-yl]methyl]carbamate], the Kinetic sol. in series [1] amounted to 152 µM. Besides, the IC50 in series [2] is 5.8 ± 0.6 nM. The “MLM Stab. half-life” value in series [3] stood at 8 min. In addition, on purified rat MGL, the “Inhibition of MGL activity” value is listed as “None of the compounds inhibited MGL activity”.

In series [1], `COc1cc(Cn2cc(COC(=O)NC3CCCCC3)nn2)cc(OC)c1` [Compound 27, [1-[(3,5-dimethoxyphenyl)methyl]triazol-4-yl]methyl N-cyclohexylcarbamate] displayed a Kinetic sol. of 18 µM. The IC50 in series [2] was 10.5 ± 2.9 nM. For the same compound, the “MLM Stab. half-life” value in series [3] is 5 min. Besides, the “Inhibition of MGL activity” value on purified rat MGL is reported as “None of the compounds inhibited MGL activity”. Besides, the “Higher potency on h-FAAH-1 with respect to r-FAAH” value at human FAAH-1 stood at 3 fold.
